Reference: ChEMBL document CHEMBL5107964, “Development of 2-deoxystreptamine-nucleobase conjugates for the inhibition of oncogenic miRNA production” (RSC Med Chem, 2022)
The source made the active and inactive calls. The calls are words filed in the database; no cut-off is given here.

What was measured:
[1] = Binding affinity to 5'FAM-labeled Precursor microRNA-372 (unknown origin) assessed as dissociation constant incubated for 4 hrs by fluorescence-based assay
Method in brief: (§1)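 Each 5'-FAM-labelled pre-miRNA (10 nM) was folded in 20 mM Tris-HCl pH 7.4, 12 mM NaCl, 1 mM DTT by heating at 90°C for 2 min, holding at 4°C for 10 min and returning to room temperature over 15 min. Ligand was added in 15 dilutions (0.030 nM–0.5 mM). Fluorescence (ex 485, em 535 nm) was read after 4 h. Runs were in duplicate, repeated at least three times, and KD came from a 1:1 binding model.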

[2] = Binding affinity to 5'FAM-labeled Precursor microRNA-372 (unknown origin) assessed as dissociation constant incubated for 4 hrs in presence of tRNA by fluorescence-based assay
Method in brief: (§2)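 KD was measured with 10 nM folded 5'-FAM-pre-miR-372 in 20 mM Tris-HCl pH 7.4, 12 mM NaCl, 1 mM DTT, with 100 eq. competitor added to the RNA. Competitor was tRNA or duplex DNA from two 15-mer strands annealed at 90°C for 5 min then slowly cooled. Ligand was added in 15 dilutions (0.030 nM–0.5 mM) and fluorescence (ex 485, em 535 nm) read after 4 h. A 1:1 model was fitted.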

[3] = Binding affinity to 5'FAM-labeled Precursor microRNA-372 (unknown origin) assessed as dissociation constant incubated for 4 hrs in presence of DNA by fluorescence-based assay; method in brief: as §2
[4] = Inhibition of Precursor microRNA-372 in human HEK293 cell lysate assessed as inhibition of Dicer-induced pre-miR-372 maturation by measuring fluorescence incubated for 4 hrs by FRET Dicer assay; format: subcellular
Method in brief: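 The FRET cleavage assay used 50 nM pre-miR-372 beacon (5'-FAM, 3'-dabcyl), with HEK293 whole-cell lysate in place of recombinant enzyme. Inhibitor was preincubated with the beacon for 30 min at room temperature. After 4 h at 37°C the fluorescence rise (ex 485, em 535 nm) was measured. IC50 was obtained by nonlinear regression.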

[5] = Inhibition of 5'FAM-labeled and 3'DAB-labeled Precursor microRNA-372 (unknown origin) assessed as inhibition of Dicer-induced pre-miR-372 cleavage by measuring fluorescence incubated for 4 hrs in presence of human recombinant Dicer by FRET Dicer assay
Method in brief: (§3)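 The pre-miRNA beacon (50 nM; 5'-FAM, 3'-dabcyl) in 20 mM Tris-HCl pH 7.4, 12 mM NaCl, 1 mM DTT was preincubated with inhibitor (12 dilutions) for 30 min at room temperature. Human recombinant Dicer was then added. After 4 h at 37°C the fluorescence increase (ex 485, em 535 nm) was read. Assays were in duplicate, repeated three times, and IC50 was obtained by nonlinear regression.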

[6] = Binding affinity to 5'FAM-labeled Precursor microRNA-18a (unknown origin) incubated for 4 hrs by fluorescence-based assay; method in brief: as §1
[7] = Binding affinity to 5'FAM-labeled Precursor microRNA-148a (unknown origin) incubated for 4 hrs by fluorescence-based assay; method in brief: as §1
[8] = Selectivity ratio of Kd for binding affinity to 5'FAM-labeled Precursor microRNA-372 (unknown origin) in presence of tRNA to Kd for binding affinity to 5'FAM-labeled Precursor microRNA-372 (unknown origin)
[9] = Selectivity ratio of Kd for binding affinity to 5'FAM-labeled Precursor microRNA-372 (unknown origin) in presence of DNA to Kd for binding affinity to 5'FAM-labeled Precursor microRNA-372 (unknown origin)
[10] = Inhibition of 5'FAM-labeled and 3'DAB-labeled Precursor microRNA-18a (unknown origin) assessed as inhibition of Dicer-induced pre-miR-18a cleavage by measuring fluorescence incubated for 4 hrs in presence of human recombinant Dicer by FRET Dicer assay; method in brief: as §3
[11] = Inhibition of 5'FAM-labeled and 3'DAB-labeled Precursor microRNA-148a (unknown origin) assessed as inhibition of Dicer-induced pre-miR-148a cleavage by measuring fluorescence incubated for 4 hrs in presence of human recombinant Dicer by FRET Dicer assay; method in brief: as §3

SMILES	Kd [1] [µM]	Kd [2] [µM]	Kd [3] [µM]	IC50 [4] [µM]	IC50 [5] [µM]	Activity [6]	Activity [7]	Selectivity ratio [8]	Selectivity ratio [9]	IC50 [10] [µM]	IC50 [11] [µM]
N[C@@H]1C[C@H](N)[C@@H](OCCn2cc(Cn3cnc(-c4cccc(NC(=O)c5ccccc5)c4)c3)nn2)[C@H](O)[C@H]1O	0.627	2.64	2.96	29.5	12.6	Active	Active				
Nc1ccn(Cc2cn(CCO[C@H]3[C@H](O)[C@@H](O)[C@H](N)C[C@@H]3N)nn2)c(=O)n1	101	> 1000	> 1000								
N[C@@H]1C[C@H](N)[C@@H](OCCn2cc(CCC(=O)NCC(=O)Nc3nc(-c4ccccc4)cs3)nn2)[C@H](O)[C@H]1O	5.13	8.56	11		74.9	Active	Active	1.7	2.1	89.5	85.3
N[C@@H]1C[C@H](N)[C@@H](OCCn2cc(Cn3cnc(-c4cccc(NC(=O)c5ccc6ccccc6c5)c4)c3)nn2)[C@H](O)[C@H]1O	6.78	8.51	9.02		> 100	Active	Active	1.3	1.3	177	> 500
N[C@@H]1C[C@H](N)[C@@H](O)[C@H](O)[C@H]1O	> 1000										
CCCCNC(=O)Nc1cccc(-c2cn(Cc3cn(CCO[C@H]4[C@H](O)[C@@H](O)[C@H](N)C[C@@H]4N)nn3)cn2)c1	1.62	3.65	2.11		72.4			2.2	1.3		
NC[C@@H]1O[C@H](O[C@H]2[C@@H](O)[C@H](O[C@@H]3[C@@H](O)[C@H](N)C[C@H](N)[C@H]3O[C@H]3O[C@H](CN)[C@@H](O)[C@H](O)[C@H]3N)O[C@@H]2Cn2cc(Cn3cnc(-c4cccc(NC(=O)c5ccccc5)c4)c3)nn2)[C@H](N)[C@@H](O)[C@@H]1O	0.0189	0.0208	0.0244	20.4	8.3			1.1	1.3		
Nc1cccc(-c2cn(Cc3cn(CCO[C@H]4[C@H](O)[C@@H](O)[C@H](N)C[C@@H]4N)nn3)cn2)c1	3.53	3.92	4.27	> 500	81.1	Active	Active	1.1	1.2	20.3	18.2
N[C@@H]1C[C@H](N)[C@@H](OCCn2cc(Cn3ccc(O)nc3=O)nn2)[C@H](O)[C@H]1O	17.1	> 1000	> 1000								
CCCCNC(=O)Nc1cccc(-c2cn(Cc3cn(C[C@H]4O[C@@H](O[C@@H]5[C@@H](O)[C@H](N)C[C@H](N)[C@H]5O[C@H]5O[C@H](CN)[C@@H](O)[C@H](O)[C@H]5N)[C@H](O)[C@@H]4O[C@H]4O[C@@H](CN)[C@@H](O)[C@H](O)[C@H]4N)nn3)cn2)c1	0.0461	0.0164	0.0222		25.6			1.1	1.5		
Nc1ncnc2c1ncn2Cc1cn(CCO[C@H]2[C@H](O)[C@@H](O)[C@H](N)C[C@@H]2N)nn1	11.1	> 1000	47.1						4.2		
